ChEMBL document CHEMBL4680100, “Revisiting the SAR of the Antischistosomal Aryl Hydantoin (Ro 13-3978)” (J Med Chem, 2016)
≈ marks a conversion by molar mass, not a printed value.

Columns and labels:
[1] = Kinetic solubility of the compound in 0.01 M HCl at pH 2 by nephelometry; assay type: physicochemical; details: read-out: Kinetic_solubility
Schistosoma mansoni = test: Antischistosomal activity against Schistosoma mansoni infected in NMRI mouse assessed as reduction in total worm burden at 100 mg/kg, po administered as single dose starting on day 49 post-infection and measured at 28 days post treatment relative to control; assay type: functional; parameters: scale not given: the % may be the effect or the level left; details: time 28 day
Procedure, shortened: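 S. mansoni-infected NMRI mice treated on day 49 post-infection with a single oral dose, dissolved or suspended in 7% v/v Tween 80, 3% v/v ethanol (10 mL/kg), five mice per group. Sacrificed and dissected 28 d post-treatment; worms counted to give total worm burden reduction versus untreated controls. Kruskal–Wallis test on medians, treatment versus control.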

[2] = Kinetic solubility of compound at pH 6.5 phosphate buffer by nephelometry; assay type: physicochemical; details: read-out: Kinetic_solubility
[3] = Octanol/water partition coefficient, logD of the compound at pH 7.4 by HPLC analysis
L6 = test: Cytotoxicity against rat L6 cells assessed as reduction in cell viability at up to 30 uM; assay type: cell-based
Androgen receptor = molecular target: T1, Androgen receptor (Homo sapiens, UniProt P10275)
T1 sequence (P10275 whole entry): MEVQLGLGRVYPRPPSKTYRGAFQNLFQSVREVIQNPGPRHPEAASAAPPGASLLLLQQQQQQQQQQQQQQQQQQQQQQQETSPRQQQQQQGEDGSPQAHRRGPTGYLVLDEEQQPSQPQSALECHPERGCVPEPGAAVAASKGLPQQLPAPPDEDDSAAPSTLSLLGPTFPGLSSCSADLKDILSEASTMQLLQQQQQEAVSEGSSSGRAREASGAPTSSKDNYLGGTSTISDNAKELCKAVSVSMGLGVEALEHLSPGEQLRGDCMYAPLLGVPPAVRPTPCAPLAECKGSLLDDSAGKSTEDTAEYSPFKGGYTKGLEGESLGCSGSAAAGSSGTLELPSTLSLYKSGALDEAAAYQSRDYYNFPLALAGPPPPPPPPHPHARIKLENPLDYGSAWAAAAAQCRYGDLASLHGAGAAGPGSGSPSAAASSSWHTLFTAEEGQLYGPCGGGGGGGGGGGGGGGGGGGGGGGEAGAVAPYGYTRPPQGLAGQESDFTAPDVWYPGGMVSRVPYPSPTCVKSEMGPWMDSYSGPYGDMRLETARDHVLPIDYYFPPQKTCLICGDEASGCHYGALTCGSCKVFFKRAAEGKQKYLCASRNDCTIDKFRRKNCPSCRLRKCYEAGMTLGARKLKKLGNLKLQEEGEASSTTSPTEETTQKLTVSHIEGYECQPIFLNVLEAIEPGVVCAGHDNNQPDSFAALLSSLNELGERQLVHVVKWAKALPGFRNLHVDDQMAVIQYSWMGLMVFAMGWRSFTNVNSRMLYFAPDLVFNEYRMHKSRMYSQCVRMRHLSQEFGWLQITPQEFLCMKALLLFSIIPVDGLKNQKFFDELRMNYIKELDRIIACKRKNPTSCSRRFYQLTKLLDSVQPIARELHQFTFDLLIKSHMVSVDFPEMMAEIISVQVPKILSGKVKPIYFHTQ

[4] = Intrinsic clearance in human liver microsome in presence of NADPH-regenerating system incubated over 60 mins by LC-MS analysis; details: microsomes, 1 h
[5] = Intrinsic clearance in mouse liver microsome in presence of NADPH-regenerating system incubated over 60 mins by LC-MS analysis; details: microsomes, 1 h
Albumin = Albumin (Homo sapiens, UniProt P02768); test: Protein binding in immobilized human serum albumin by HPLC analysis; assay type: ADME; details: isolated protein
Procedure, shortened: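 Binding estimated from gradient HPLC retention on a human albumin column, correlated against standard compounds of known protein binding.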

Sequence of Albumin (P02768 whole entry): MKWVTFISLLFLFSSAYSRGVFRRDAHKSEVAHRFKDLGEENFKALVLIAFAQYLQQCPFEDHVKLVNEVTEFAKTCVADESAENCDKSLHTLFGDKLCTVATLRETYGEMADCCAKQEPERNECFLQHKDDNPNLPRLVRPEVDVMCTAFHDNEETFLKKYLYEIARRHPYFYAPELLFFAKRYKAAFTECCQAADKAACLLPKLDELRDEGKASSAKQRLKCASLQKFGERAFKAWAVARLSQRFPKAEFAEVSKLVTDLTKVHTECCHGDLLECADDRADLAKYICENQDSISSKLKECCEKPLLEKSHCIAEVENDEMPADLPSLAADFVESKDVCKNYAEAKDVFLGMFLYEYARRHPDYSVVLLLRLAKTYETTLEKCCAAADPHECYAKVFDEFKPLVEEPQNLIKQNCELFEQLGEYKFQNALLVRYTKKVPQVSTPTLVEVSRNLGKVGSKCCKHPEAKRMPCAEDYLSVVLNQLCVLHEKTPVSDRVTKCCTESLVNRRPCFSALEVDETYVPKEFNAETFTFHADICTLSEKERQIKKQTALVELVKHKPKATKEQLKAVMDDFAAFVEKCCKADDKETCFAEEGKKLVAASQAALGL

Q: For `O=C(C1CCCCC1)N1CC(=O)N2CCc3ccccc3C2C1` (configuration not stated) [PRAZIQUANTEL], which solubility kinetic [1] is on record?
A: The solubility kinetic was greater than 100 µg/mL.

Q: And the Activity (Schistosoma mansoni)?
A: The Activity was 18%.

Q: What about the solubility kinetic [2] of the same compound?
A: The solubility kinetic was greater than 100 µg/mL.

Q: And the logD [3]?
A: The logD was 3.

Q: Which results are given for `Cc1ccc(N2C(=O)NC(C)(C)C2=O)cc1C(F)(F)F`?
A: Activity (L6): Non-Toxic; solubility kinetic [1]: > 100 µg/mL; IC50 (Androgen receptor): > 10 µM; CLH [4]: < 7 µL/min/mg; CLH [5]: 16 µL/min/mg; PPB (Albumin): 64.8%; Activity (Schistosoma mansoni): 4.8%; solubility kinetic [2]: > 100 µg/mL; logD [3]: 2.8

Q: Which Activity (L6) does the source give for `O=C1NC2(CCCCC2)C(=O)N1c1ccc(F)c(C(F)(F)F)c1` here?
A: Its Activity is “Non-Toxic”.

Q: And the solubility kinetic [1]?
A: The solubility kinetic was 3.1 µg/mL (≈ 9.39 µM).

Q: And the IC50 (Androgen receptor)?
A: The IC50 was 4.2 µM.

Q: What about the CLH [4] of the same compound?
A: The CLH was 25 µL/min/mg.

Q: What about the CLH [5] of the same compound?
A: Its CLH is 122 µL/min/mg.

Q: What about the PPB (Albumin) of the same compound?
A: Its PPB is 74.9%.

Q: What about the Activity (Schistosoma mansoni) of the same compound?
A: The Activity was 42%.

Q: And the solubility kinetic [2]?
A: The solubility kinetic was 3.1 µg/mL (≈ 9.39 µM).

Q: And the logD [3]?
A: The logD was 3.5.

Q: Which Activity (L6) does the source give for `CC1(C)NC(=O)N(c2ccc(Cl)c(C(F)(F)F)c2)C1=O` here?
A: Its Activity is “Non-Toxic”.

Q: And the solubility kinetic [1]?
A: The solubility kinetic was greater than 100 µg/mL.

Q: And the IC50 (Androgen receptor)?
A: The IC50 was 1.3 µM.

Q: What about the CLH [4] of the same compound?
A: Its CLH is less than 7 µL/min/mg.

Q: What about the CLH [5] of the same compound?
A: Its CLH is less than 7 µL/min/mg.

Q: And the PPB (Albumin)?
A: The PPB was 79.6%.

Q: What about the Activity (Schistosoma mansoni) of the same compound?
A: The Activity was 75%.

Q: And the solubility kinetic [2]?
A: Its solubility kinetic is greater than 100 µg/mL.

Q: What about the logD [3] of the same compound?
A: The logD was 3.

Q: For `CC1(C)NC(=O)N(c2ccnc3ccccc23)C1=O`, which Activity (L6) is on record?
A: Its Activity is “Non-Toxic”.

Q: And the solubility kinetic [1]?
A: The solubility kinetic was greater than 100 µg/mL.

Q: What about the IC50 (Androgen receptor) of the same compound?
A: Its IC50 is 1.3 µM.

Q: And the CLH [4]?
A: The CLH was less than 7 µL/min/mg.

Q: What about the CLH [5] of the same compound?
A: The CLH was less than 7 µL/min/mg.

Q: And the PPB (Albumin)?
A: Its PPB is 16.9%.

Q: And the Activity (Schistosoma mansoni)?
A: The Activity was 17%.

Q: And the solubility kinetic [2]?
A: Its solubility kinetic is greater than 100 µg/mL.

Q: And the logD [3]?
A: The logD was 1.2.

Q: For `CC1(C)NC(=O)N(c2ccc(F)c(C#N)c2)C1=O`, which Activity (L6) is on record?
A: The Activity was “Non-Toxic”.

Q: And the solubility kinetic [1]?
A: The solubility kinetic was greater than 100 µg/mL.

Q: What about the IC50 (Androgen receptor) of the same compound?
A: The IC50 was 3.7 µM.

Q: What about the CLH [4] of the same compound?
A: The CLH was less than 7 µL/min/mg.

Q: What about the CLH [5] of the same compound?
A: Its CLH is less than 7 µL/min/mg.

Q: And the PPB (Albumin)?
A: Its PPB is 14.6%.

Q: And the Activity (Schistosoma mansoni)?
A: Its Activity is 10%.

Q: What about the solubility kinetic [2] of the same compound?
A: The solubility kinetic was greater than 100 µg/mL.

Q: What about the logD [3] of the same compound?
A: Its logD is 1.7.

Q: What does the source list for `CC1(C)CC(=O)N(c2ccc(F)c(C(F)(F)F)c2)C(=O)N1`?
A: Activity (L6): Non-Toxic; solubility kinetic [1]: 25 µg/mL (≈ 82.2 µM); IC50 (Androgen receptor): > 10 µM; CLH [4]: < 7 µL/min/mg; CLH [5]: < 7 µL/min/mg; PPB (Albumin): 15%; Activity (Schistosoma mansoni): 51%; solubility kinetic [2]: 25 µg/mL (≈ 82.2 µM); logD [3]: 2.4

Q: What does the source list for `CC1(CO)NC(=O)N(c2ccc(F)c(C(F)(F)F)c2)C1=O` (configuration not stated)?
A: Activity (L6): Non-Toxic; solubility kinetic [1]: 25 µg/mL (≈ 81.6 µM); IC50 (Androgen receptor): 4.8 µM; CLH [4]: < 7 µL/min/mg; CLH [5]: < 7 µL/min/mg; PPB (Albumin): 34.3%; Activity (Schistosoma mansoni): 0%; solubility kinetic [2]: 25 µg/mL (≈ 81.6 µM); logD [3]: 1.9

Q: What does the source list for `CC1(C)C(=O)N(c2ccc(F)c(C(F)(F)F)c2)C(=O)N1CCc1ccccc1`?
A: Activity (L6): Non-Toxic; solubility kinetic [1]: 12.5 µg/mL (≈ 31.7 µM); IC50 (Androgen receptor): 2.4 µM; CLH [4]: > 870 µL/min/mg; CLH [5]: 740 µL/min/mg; PPB (Albumin): 96.2%; Activity (Schistosoma mansoni): 54%; solubility kinetic [2]: 25 µg/mL (≈ 63.4 µM); logD [3]: 4.6

Q: With `CC1(C)NC(=O)N(c2ccncc2)C1=O` as the compound, how does the Activity (L6) read?
A: Its Activity is “Non-Toxic”.

Q: What about the solubility kinetic [1] of the same compound?
A: The solubility kinetic was 50 µg/mL (≈ 244 µM).

Q: What about the IC50 (Androgen receptor) of the same compound?
A: The IC50 was 3.8 µM.

Q: What about the CLH [4] of the same compound?
A: Its CLH is less than 7 µL/min/mg.

Q: And the CLH [5]?
A: Its CLH is 11 µL/min/mg.

Q: What about the PPB (Albumin) of the same compound?
A: Its PPB is 6.7%.

Q: And the Activity (Schistosoma mansoni)?
A: The Activity was 1.8%.

Q: What about the solubility kinetic [2] of the same compound?
A: Its solubility kinetic is greater than 100 µg/mL.

Q: For `CC1(C)CN(c2ccc(F)c(C(F)(F)F)c2)C(=O)N1`, which Activity (L6) is on record?
A: Its Activity is “Non-Toxic”.

Q: What about the solubility kinetic [1] of the same compound?
A: The solubility kinetic was 12.5 µg/mL (≈ 45.3 µM).

Q: What about the IC50 (Androgen receptor) of the same compound?
A: The IC50 was 8.1 µM.

Q: What about the CLH [4] of the same compound?
A: Its CLH is less than 7 µL/min/mg.

Q: And the CLH [5]?
A: The CLH was 30 µL/min/mg.

Q: What about the PPB (Albumin) of the same compound?
A: The PPB was 78.3%.

Q: And the Activity (Schistosoma mansoni)?
A: The Activity was 59%.

Q: What about the solubility kinetic [2] of the same compound?
A: Its solubility kinetic is 12.5 µg/mL (≈ 45.3 µM).

Q: And the logD [3]?
A: The logD was 3.2.

Q: Which Activity (L6) does the source give for `CC(C)(NC(=O)Nc1ccc(F)c(C(F)(F)F)c1)C(=O)O` here?
A: The Activity was “Non-Toxic”.

Q: What about the solubility kinetic [1] of the same compound?
A: The solubility kinetic was 25 µg/mL (≈ 81.1 µM).

Q: What about the IC50 (Androgen receptor) of the same compound?
A: Its IC50 is 3.1 µM.

Q: What about the CLH [4] of the same compound?
A: Its CLH is less than 7 µL/min/mg.

Q: What about the CLH [5] of the same compound?
A: The CLH was less than 7 µL/min/mg.

Q: And the PPB (Albumin)?
A: The PPB was 94.3%.

Q: What about the Activity (Schistosoma mansoni) of the same compound?
A: The Activity was 67%.

Q: What about the solubility kinetic [2] of the same compound?
A: The solubility kinetic was greater than 100 µg/mL.

Q: What about the logD [3] of the same compound?
A: Its logD is 1.1.
